Calls of active or inactive are those of the source. No cut-off for these calls is given here.
Assays:
SK-BR-3 = test: Cytotoxicity against human SKBR3 cells after 72 hrs by MTT assay; type: functional, cell-based; settings: SK-BR-3, 72 h
Summary of the method: (§1)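 Cells seeded at 3000-6000 per well on day 0, according to cell line doubling time. Compound added in five 10-fold dilutions, 72-h incubation, then MTT colorimetric read-out. Absorbances converted to percentage growth by NCI formulae. IC50 obtained by linear regression between the concentrations bracketing PG 50; ">100" assigned when no concentration reaches it. Quadruplicate points, three independent experiments.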

SW-620 [1] = test: Cytotoxicity against human SW620 cells after 72 hrs by MTT assay; type: functional, cell-based; settings: for IC50: Homo sapiens, SW-620, 72 h; summary of the method: as §1
MIA PaCa-2 = test: Cytotoxicity against human MIAPaCa2 cells after 72 hrs by MTT assay; type: functional, cell-based; settings: Homo sapiens, MIA PaCa-2, 72 h; summary of the method: as §1
MCF7 = test: Cytotoxicity against human MCF7 cells after 72 hrs by MTT assay; type: functional, cell-based; settings: Homo sapiens, MCF7, 72 h; summary of the method: as §1
WI-38 = test: Cytotoxicity against human WI38 cells after 72 hrs by MTT assay; type: cell-based; settings: Homo sapiens, WI-38, 72 h; summary of the method: as §1
HeLa = test: Cytotoxicity against human HeLa cells after 72 hrs by MTT assay; type: functional, cell-based; settings: Homo sapiens, HeLa, 72 h; summary of the method: as §1
SW-620 [2] = test: Induction of cell cycle arrest in human SW620 cells assessed as S phase cells at 5 uM after 24 hrs by PI-staining based flow cytometric analysis (reference value: 41.1 +/- 0.8%); type: functional
SW-620 [3] = test: Induction of cell cycle arrest in human SW620 cells assessed as G1 phase cells at 10 uM after 24 hrs by PI-staining based flow cytometric analysis (reference value: 46.3 +/- 1.8%); type: functional
SW-620 [4] = test: Induction of cell cycle arrest in human SW620 cells assessed as G1 phase cells at 5 uM after 48 hrs by PI-staining based flow cytometric analysis (reference value: 51.1 +/- 2.5%); type: functional
SW-620 [5] = test: Induction of cell cycle arrest in human SW620 cells assessed as subG1 phase cells at 10 uM after 48 hrs by PI-staining based flow cytometric analysis (reference value: 8.5 +/- 2.1%); type: functional
SW-620 [6] = test: Induction of cell cycle arrest in human SW620 cells assessed as G1 phase cells at 10 uM after 48 hrs by PI-staining based flow cytometric analysis (reference value: 51.1 +/- 2.5%); type: functional
SW-620 [7] = test: Induction of apoptosis in human SW620 cells assessed as caspase3 activation at 10 uM after 24 to 48 hrs by caspase protease assay; type: functional, cell-based
Summary of the method: (§2)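 Compound at 5 µM on SK-BR-3 and 10 µM on SW620. Cells harvested after 24 and 48 h, washed in PBS, lysed 10 min on ice, centrifuged. Lysate diluted to 3 mg/mL protein and mixed with DTT-containing reaction buffer and caspase-3, -8 or -9 substrate. Incubated 90 min at 37 °C in the dark. Absorbance read at 405 nm, duplicates, compared with untreated control.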

SW-620 [8] = test: Induction of cell cycle arrest in human SW620 cells assessed as S phase cells at 10 uM after 24 hrs by PI-staining based flow cytometric analysis (reference value: 41.1 +/- 0.8%); type: functional
SW-620 [9] = test: Induction of cell cycle arrest in human SW620 cells assessed as G2/M phase cells at 10 uM after 24 hrs by PI-staining based flow cytometric analysis (reference value: 12.6 +/- 1%); type: functional
SW-620 [10] = test: Induction of cell cycle arrest in human SW620 cells assessed as subG1 phase cells at 10 uM after 24 hrs by PI-staining based flow cytometric analysis (reference value: 6.9 +/- 2.1%); type: functional
SW-620 [11] = test: Induction of cell cycle arrest in human SW620 cells assessed as S phase cells at 10 uM after 48 hrs by PI-staining based flow cytometric analysis (reference value: 39.9 +/- 0.5%); type: functional
SW-620 [12] = test: Induction of cell cycle arrest in human SW620 cells assessed as G2/M phase cells at 10 uM after 48 hrs by PI-staining based flow cytometric analysis (reference value: 8.9 +/- 0.4%); type: functional
SW-620 [13] = test: Induction of mitotic catastrophe in human SW620 cells assessed as accumulation of G2/M phase cells at 5 to 10 uM after 24 to 48 hrs by PI-staining based flow cytometric analysis relative to control; type: functional, cell-based
SW-620 [14] = test: Induction of cell cycle arrest in human SW620 cells assessed as G1 phase cells at 5 uM after 24 hrs by PI-staining based flow cytometric analysis (reference value: 46.3 +/- 1.8%); type: functional
SW-620 [15] = test: Induction of cell cycle arrest in human SW620 cells assessed as S phase cells at 5 uM after 48 hrs by PI-staining based flow cytometric analysis (reference value: 39.9 +/- 0.5%); type: functional
SW-620 [16] = test: Induction of cell cycle arrest in human SW620 cells assessed as subG1 phase cells at 5 uM after 48 hrs by PI-staining based flow cytometric analysis (reference value: 8.5 +/- 2.1%); type: functional
SW-620 [17] = test: Induction of apoptosis in human SW620 cells assessed as caspase9 activation at 10 uM after 24 to 48 hrs by caspase protease assay; type: functional, cell-based; summary of the method: as §2
SW-620 [18] = test: Induction of cell cycle arrest in human SW620 cells assessed as G2/M phase cells at 5 uM after 24 hrs by PI-staining based flow cytometric analysis (reference value: 12.6 +/- 1%); type: functional
SW-620 [19] = test: Induction of cell cycle arrest in human SW620 cells assessed as subG1 phase cells at 5 uM after 24 hrs by PI-staining based flow cytometric analysis (reference value: 6.9 +/- 2.1%); type: functional
SW-620 [20] = test: Induction of apoptosis in human SW620 cells assessed as caspase8 activation at 10 uM after 24 to 48 hrs by caspase protease assay; type: functional, cell-based; summary of the method: as §2
SW-620 [21] = test: Induction of cell cycle arrest in human SW620 cells assessed as G2/M phase cells at 5 uM after 48 hrs by PI-staining based flow cytometric analysis (reference value: 8.9 +/- 0.4%); type: functional
SW-620 [22] = test: Induction of cell cycle arrest in human SW620 cells assessed as subG1 phase cells at 10 uM after 48 hrs by PI-staining based flow cytometric analysis (reference value: 5.8 +/- 0.3%); type: functional
SW-620 [23] = test: Induction of cell cycle arrest in human SW620 cells assessed as S phase cells at 10 uM after 24 hrs by PI-staining based flow cytometric analysis (reference value: 38.3 +/- 0.4%); type: functional
SW-620 [24] = test: Induction of cell cycle arrest in human SW620 cells assessed as S phase cells at 5 uM after 48 hrs by PI-staining based flow cytometric analysis (reference value: 41.6 +/- 0.3%); type: functional
SW-620 [25] = test: Induction of cell cycle arrest in human SW620 cells assessed as G1 phase cells at 5 uM after 24 hrs by PI-staining based flow cytometric analysis (reference value: 52.6 +/- 2.3%); type: functional
SW-620 [26] = test: Induction of cell cycle arrest in human SW620 cells assessed as G2/M phase cells at 5 uM after 24 hrs by PI-staining based flow cytometric analysis (reference value: 9.3 +/- 2.6%); type: functional
SW-620 [27] = test: Induction of cell cycle arrest in human SW620 cells assessed as G2/M phase cells at 5 uM after 48 hrs by PI-staining based flow cytometric analysis (reference value: 8.5 +/- 1.6%); type: functional
SW-620 [28] = test: Induction of cell cycle arrest in human SW620 cells assessed as S phase cells at 5 uM after 24 hrs by PI-staining based flow cytometric analysis (reference value: 38.3 +/- 0.4%); type: functional
SW-620 [29] = test: Induction of cell cycle arrest in human SW620 cells assessed as G2/M phase cells at 10 uM after 24 hrs by PI-staining based flow cytometric analysis (reference value: 9.3 +/- 2.6%); type: functional
SW-620 [30] = test: Induction of cell cycle arrest in human SW620 cells assessed as G1 phase cells at 5 uM after 48 hrs by PI-staining based flow cytometric analysis (reference value: 49.9 +/- 1.4%); type: functional
SW-620 [31] = test: Induction of cell cycle arrest in human SW620 cells assessed as S phase cells at 10 uM after 48 hrs by PI-staining based flow cytometric analysis (reference value: 41.6 +/- 0.3%); type: functional
SW-620 [32] = test: Induction of cell cycle arrest in human SW620 cells assessed as subG1 phase cells at 5 uM after 24 hrs by PI-staining based flow cytometric analysis (reference value: 18.1 +/- 3.8%); type: functional
SW-620 [33] = test: Induction of cell cycle arrest in human SW620 cells assessed as subG1 phase cells at 10 uM after 24 hrs by PI-staining based flow cytometric analysis (reference value: 18.1 +/- 3.8%); type: functional
SW-620 [34] = test: Induction of cell cycle arrest in human SW620 cells assessed as G1 phase cells at 10 uM after 48 hrs by PI-staining based flow cytometric analysis (reference value: 49.9 +/- 1.4%); type: functional
SW-620 [35] = test: Induction of cell cycle arrest in human SW620 cells assessed as G1 phase cells at 10 uM after 24 hrs by PI-staining based flow cytometric analysis (reference value: 52.6 +/- 2.3%); type: functional
SW-620 [36] = test: Induction of cell cycle arrest in human SW620 cells assessed as G2/M phase cells at 10 uM after 48 hrs by PI-staining based flow cytometric analysis (reference value: 8.5 +/- 1.6%); type: functional
SW-620 [37] = test: Induction of cell cycle arrest in human SW620 cells assessed as subG1 phase cells at 5 uM after 48 hrs by PI-staining based flow cytometric analysis (reference value: 5.8 +/- 0.3%); type: functional

Structure (SMILES): N#Cc1ccc(NC(=O)c2cc3ccccc3o2)cc1
- IC50 (SK-BR-3): 34.2 µM
- IC50 (SW-620 [1]): 7.4 µM
- IC50 (MIA PaCa-2): 27.1 µM
- IC50 (MCF7): 7.6 µM
- IC50 (WI-38): 7.9 µM
- IC50 (HeLa): 7.6 µM

Structure (SMILES): Cl.O=C(Nc1ccc(C2=NCCN2)cc1)c1cc2ccccc2o1
- Activity (SW-620 [2]): 43.9%
- Activity (SW-620 [3]): 45.7%
- Activity (SW-620 [4]): 46.8%
- IC50 (SK-BR-3): 40.5 µM
- Activity (SW-620 [5]): 8.2%
- Activity (SW-620 [6]): 46.9%
- Activity (SW-620 [7]): inactive
- Activity (SW-620 [8]): 40.9%
- Activity (SW-620 [9]): 13.5%
- Activity (SW-620 [1]): Dose-dependent effect
- IC50 (SW-620 [1]): 6.4 µM
- Activity (SW-620 [10]): 10.4%
- Activity (SW-620 [11]): 42.6%
- Activity (SW-620 [12]): 10.5%
- Activity (SW-620 [13]): Active
- Activity (SW-620 [14]): 43.4%
- IC50 (MIA PaCa-2): 31.5 µM
- IC50 (MCF7): 26.2 µM
- Activity (SW-620 [15]): 40.7%
- Activity (SW-620 [16]): 4.9%
- IC50 (WI-38): 23.3 µM
- Activity (SW-620 [17]): inactive
- IC50 (HeLa): 27.5 µM
- Activity (SW-620 [18]): 12.7%
- Activity (SW-620 [19]): 7.1%
- Activity (SW-620 [20]): inactive
- Activity (SW-620 [21]): 8.3%

Structure (SMILES): O=C(Nc1nc2ccc([N+](=O)[O-])cc2[nH]1)c1cc2ccccc2o1
- IC50 (SK-BR-3): > 100 µM
- IC50 (SW-620 [1]): 6.9 µM
- IC50 (MIA PaCa-2): 9.3 µM
- IC50 (MCF7): 5.2 µM
- IC50 (WI-38): 8.6 µM
- IC50 (HeLa): 9.2 µM

Structure (SMILES): CC(=O)Nc1ccc(NC(=O)c2cc3ccccc3o2)cn1
- Activity (SW-620 [22]): 4.3%
- Activity (SW-620 [23]): 31.4%
- Activity (SW-620 [24]): 44.9%
- IC50 (SK-BR-3): 59.8 µM
- Activity (SW-620 [7]): Active
- Activity (SW-620 [25]): 46.8%
- Activity (SW-620 [26]): 10.7%
- IC50 (SW-620 [1]): 1.1 µM
- Activity (SW-620 [27]): 11.2%
- IC50 (MIA PaCa-2): 3.1 µM
- Activity (SW-620 [28]): 42.6%
- IC50 (MCF7): 7.6 µM
- Activity (SW-620 [29]): 25.3%
- Activity (SW-620 [30]): 43.9%
- Activity (SW-620 [31]): 45.4%
- Activity (SW-620 [32]): 18.1%
- Activity (SW-620 [33]): 18.2%
- Activity (SW-620 [34]): 45.2%
- IC50 (WI-38): 0.4 µM
- Activity (SW-620 [17]): Active
- IC50 (HeLa): 0.9 µM
- Activity (SW-620 [35]): 43.5%
- Activity (SW-620 [36]): 9.5%
- Activity (SW-620 [37]): 4.7%

— ChEMBL document CHEMBL2311305, “Antiproliferative potency of novel benzofuran-2-carboxamides on tumour cell lines: cell death mechanisms and determination of crystal structure” (Eur J Med Chem, 2013)
